Where “and” joins values, the source holds several entries; their conditions need not be identical. Equal values may be shown once.
Legend:
[1] = Partition coefficient (logP); format: physicochemical; details: octanol/water
[2] = Half life is the time required for hydrolysis of compound to 3TC in HBV medium at 37 degree celsius; format: ADME
In short: (§1)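 Compound in DMSO diluted 1:100 into medium, final concentration around 5×10^-4 M, and held at 37 °C. Media: PBS (0.01 M, pH 7.4), HepG2.2.15 culture medium, or MT-4 medium (RPMI 1640 + 10% FCS). Samples taken over time and quenched in ice-cold methanol. Conversion to 3TC followed by HPLC at 317 nm. t1/2 is the time to 50% hydrolysis.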

[3] = Half life is the time required for hydrolysis of compound to 3TC in HepG 2.2.15 lysate medium at 37 degree celsius; format: ADME, HepG2 2.2.15; details: human, HepG 2.2.15 cell lysate
In short: (§2)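 Cell lysates prepared from PBS-washed HepG2.2.15 or MT-4 cells, about 10×10^6 cells/mL, in Tris-HCl 50 mM, NaCl 150 mM, EDTA 0.1 mM, 0.5% NP40 and protease inhibitors. Lysis 10 min on ice, then centrifuged; supernatant used. Compound added from DMSO to a final concentration around 5×10^-4 M, 37 °C. Timed samples quenched in cold methanol, HPLC at 317 nm. t1/2 is the time to 50% conversion to 3TC.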

[4] = Half life is the time required for hydrolysis of compound to 3TC in PBS medium at 37 degree celsius; format: ADME; in short: as §1
[5] = test system: MT4; experiment: Effective concentration to inhibit HIV-1 IIIB cytopathicity in MT-4 cells was determined in vitro; format: functional, cell-based; details: Homo sapiens
In short: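 HIV-1 IIIB-infected MT-4 cells (RPMI 1640, 10% FCS); inhibition of virus-induced cytopathicity read 5 days post-infection; EC50 = concentration inhibiting cytopathicity by 50%.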

[6] = test system: MT4; experiment: Concentration required to cause death of MT-4 cells was determined in vitro; format: functional; details: Homo sapiens
In short: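 Uninfected (mock-infected) MT-4 cells grown in RPMI 1640 + 10% heat-inactivated FCS, 2 mM L-glutamine, gentamicin; viability measured at day 5 at 37 °C, 5% CO2; CC50 = concentration causing 50% death of uninfected cells.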

[7] = test system: PBMC; experiment: Concentration required to cause death of PBMC cells was determined in vitro; format: functional; details: Homo sapiens
In short: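 Healthy-donor PBMCs activated 3 days with PHA-P (1 μg/mL) and rhIL-2 (5 IU/mL), 100 000 cells/well in RPMI 1640/10% FCS + 20 IU/mL rhIL-2; drug-induced cytotoxicity judged by microscopic observation; CC50 = concentration causing 50% death of uninfected cells.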

[8] = test system: PBMC; experiment: Effective concentration to inhibit HIV-1 LAI cytopathicity in PBMC cells was determined in vitro; format: functional, cell-based; details: Homo sapiens
In short: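 PHA-P/rhIL-2-activated PBMCs (100 000/well) pretreated 30 min with compound, then infected with 75 TCID50 HIV-1/LAI; supernatant RT activity measured at day 7; triplicates, mean ± SD; EC50 from percent of untreated controls, 50% inhibition of replication.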

[9] = Half life is the time required for hydrolysis of compound to 3TC in HIV medium at 37 degree celsius; format: ADME; in short: as §1
[10] = Half life is the time required for hydrolysis of compound to 3TC in MT-4 lysate medium at 37 degree celsius; format: ADME; details: human, MT-4 cell lysate; in short: as §2
[11] = test system: HepG2; experiment: Effective concentration to inhibit hepatitis B virus DNA formation in HepG2.2.15 cells was determined in vitro; details: Homo sapiens
[12] = test system: MT4; experiment: Selectivity index is the ratio of CC50 to EC50 values; format: functional
In short: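 Selectivity index = CC50/EC50 for uninfected versus HIV-1-infected MT-4 cells or PBMCs.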

Structure (SMILES)	logP [1]	half-life [2] [h]	half-life [3] [h]	half-life [4] [h]	EC50 [5] [nM]	CC50 [6] [nM]	CC50 [7] [nM]	EC50 [8] [nM]	half-life [9] [h]	half-life [10] [h]	EC50 [11] [nM]	SI [12]
O=c1nc(/N=C/N2CCOCC2)ccn1C1CSC(CO)O1 (stereo not drawn)	0.62	1	2.5	2.5	400	> 265000	> 10000	6.2	1.5	3.5	50	–
CN(C)/C=N/c1ccn(C2CSC(CO)O2)c(=O)n1 (stereo not drawn)	1.02	2	3	3.5	570	> 440000	> 10000	23.7	2.5	4.5	10	>772 and >422
Nc1ccn([C@@H]2CS[C@H](CO)O2)c(=O)n1 [LAMIVUDINE]	0.06	–	–	–	500	> 44000	> 10000	11.6	–	–	200	–
Nc1ccn([C@H]2CC[C@@H](CO)O2)c(=O)n1 [ZALCITABINE]	-0.58	–	–	–	1040	141000	–	–	–	–	–	135

Source: ChEMBL document CHEMBL1148483, “Potent nonclassical nucleoside antiviral drugs based on the N,N-diarylformamidine concept” (J Med Chem, 2004)
